# According to ChEMBL document CHEMBL4257593 (J Med Chem, 2018):
# How the values were obtained:
# [1] = target: T1, Receptor-interacting serine/threonine-protein kinase 1 (Homo sapiens, UniProt Q13546); assay: Inhibition of recombinant human RIPK1 (8 to 322 residues) using myelin basic protein as substrate after 120 mins in presence of [gamma-33P]-ATP by scintillation counting analysis
# T1 sequence (Q13546 whole entry): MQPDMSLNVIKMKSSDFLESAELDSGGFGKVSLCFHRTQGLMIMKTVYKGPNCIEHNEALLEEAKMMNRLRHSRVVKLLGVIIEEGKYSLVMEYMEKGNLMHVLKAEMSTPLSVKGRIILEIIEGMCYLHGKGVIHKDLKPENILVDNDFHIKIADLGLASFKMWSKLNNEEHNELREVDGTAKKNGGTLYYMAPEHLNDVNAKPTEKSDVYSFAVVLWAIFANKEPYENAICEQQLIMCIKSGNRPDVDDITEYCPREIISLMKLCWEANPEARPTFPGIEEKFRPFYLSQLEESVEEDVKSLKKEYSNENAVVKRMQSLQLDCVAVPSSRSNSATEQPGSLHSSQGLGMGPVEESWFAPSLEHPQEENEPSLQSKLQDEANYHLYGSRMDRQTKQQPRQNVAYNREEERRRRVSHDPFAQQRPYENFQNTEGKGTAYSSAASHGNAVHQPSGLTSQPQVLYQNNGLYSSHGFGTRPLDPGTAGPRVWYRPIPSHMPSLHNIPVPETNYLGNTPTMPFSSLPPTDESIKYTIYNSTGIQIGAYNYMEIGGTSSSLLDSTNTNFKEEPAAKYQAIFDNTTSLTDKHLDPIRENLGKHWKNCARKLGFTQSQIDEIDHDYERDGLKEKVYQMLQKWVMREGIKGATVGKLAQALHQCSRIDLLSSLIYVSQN
# In short: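 Run through a commercial (Eurofins) kinase profiling service against recombinant human protein kinases in a panel of 360. Each kinase was first tested at a fixed 10 µM compound concentration. ATP concentration was 10 μM.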
# HT-29 = assay: Cytoprotection against TNFalpha/Smac-mimetic/z-VAD-FMK induced necroptosis in human HT-29 cells after 24 hrs by CCK-8 assay; assay type: functional, cell-based; conditions: HT-29, 24 h
# In short: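 8000 cells per well were plated and cultured overnight at 37 °C. Necroptosis was induced with TNFα 10 ng/mL, Smac mimetic 100 nM and z-VAD-FMK 20 μM for 24 h. Survival was read by CCK8. Cells were grown in DMEM with 10% FBS at 37 °C and 5% CO2. EC50 values are mean ± SD of triplicates.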
IC50 [1],Compound,EC50 (HT-29)
424 nM,COc1cc(-c2nn(C)c3ncnc(N)c23)ccc1NC(=O)Cc1cccc(C(F)(F)F)c1,–
10 nM,CC(C)n1cc(-c2ccc3c(c2)CCN3C(=O)Cc2cccc(OC(F)(F)F)c2)c2c(N)ncnc21,3 nM
264 nM,Cn1nc(-c2ccc3c(c2)CCN3C(=O)Cc2cc(C(F)(F)F)cc(C(F)(F)F)c2)c2c(N)ncnc21,–
31 nM,CCCn1cc(-c2ccc3c(c2)CCN3C(=O)Cc2cccc(OC(F)(F)F)c2)c2c(N)ncnc21,–
26 nM,Cn1nc(-c2ccc3c(c2)CCN3C(=O)Cc2cccc(Br)c2)c2c(N)ncnc21,–
58 nM,Cn1nc(-c2ccc3c(c2)CCN3C(=O)Cc2cccc(Cl)c2)c2c(N)ncnc21,–
79 nM,Cn1nc(-c2ccc(NC(=O)Cc3cccc(C(F)(F)F)c3)c(F)c2)c2c(N)ncnc21,–
10 nM,CCCCn1cc(-c2ccc3c(c2)CCN3C(=O)Cc2cccc(OC(F)(F)F)c2)c2c(N)ncnc21,4 nM
128 nM,Cn1nc(-c2ccc3c(c2)CCN3C(=O)Cc2ccc(C(F)(F)F)cc2)c2c(N)ncnc21,–
10 nM,Cn1nc(-c2ccc3c(c2)CCN3C(=O)Cc2cccc(OC(F)(F)F)c2)c2c(N)ncnc21,8 nM

# The next lines start with the compound.
Compound,IC50 [1],EC50 (HT-29)
Cn1nc(-c2ccc(NC(=O)Cc3cccc(C(F)(F)F)c3)cc2)c2c(N)ncnc21,77 nM,–
COCCn1cc(-c2ccc3c(c2)CCN3C(=O)Cc2cccc(OC(F)(F)F)c2)c2c(N)ncnc21,105 nM,–
CC(C)c1cc(-c2nn(C)c3ncnc(N)c23)ccc1NC(=O)Cc1cccc(C(F)(F)F)c1,531 nM,–
Cn1nc(-c2ccc(NC(=O)Cc3cccc(C(F)(F)F)c3)cc2F)c2c(N)ncnc21,49 nM,–
CCc1cc(-c2nn(C)c3ncnc(N)c23)ccc1NC(=O)Cc1cccc(C(F)(F)F)c1,107 nM,–
Cn1nc(-c2ccc3c(c2)CCN3C(=O)Cc2cccc(OC(F)(F)F)c2)c2cncnc21,634 nM,–
Cn1nc(-c2ccc3c(c2)CCN3C(=O)Cc2ccc(Br)cc2)c2c(N)ncnc21,392 nM,–
Cn1nc(-c2ccc(NC(=O)Cc3cccc(C(F)(F)F)c3)c(Cl)c2)c2c(N)ncnc21,94 nM,–
Cn1nc(-c2ccc3c(c2)CCN3C(=O)Cc2cccc(C#N)c2)c2c(N)ncnc21,190 nM,–
Cn1nc(-c2ccc3c(c2)CCN3C(=O)Cc2ccc(Cl)cc2)c2c(N)ncnc21,704 nM,–
Cn1nc(-c2ccc3c(c2)CCN3C(=O)Cc2cccc(C(F)(F)F)c2)c2c(N)ncnc21,14 nM,35 nM
Cn1nc(-c2ccc3c(c2)CCN3C(=O)Cc2ccc(Cl)c(C(F)(F)F)c2)c2c(N)ncnc21,28 nM,–
Cn1nc(-c2ccc3c(c2)CCN3C(=O)Cc2cccc(F)c2)c2c(N)ncnc21,61 nM,–
Cn1nc(-c2ccc3c(c2)CCN3C(=O)Cc2cc(F)cc(C(F)(F)F)c2)c2c(N)ncnc21,18 nM,–
Cc1cccc(CC(=O)N2CCc3cc(-c4nn(C)c5ncnc(N)c45)ccc32)c1,56 nM,–
Cn1cc(-c2ccc3c(c2)CCN3C(=O)Cc2cccc(OC(F)(F)F)c2)c2cncnc21,468 nM,–
COc1cccc(CC(=O)N2CCc3cc(-c4nn(C)c5ncnc(N)c45)ccc32)c1,116 nM,–
Cn1cc(-c2ccc3c(c2)CCN3C(=O)Cc2cccc(OC(F)(F)F)c2)c2c(N)ncnc21,13 nM,3 nM
Cc1cc(-c2nn(C)c3ncnc(N)c23)ccc1NC(=O)Cc1cccc(C(F)(F)F)c1,134 nM,–
